The values that follow come from ChEMBL document CHEMBL3102696, “Synthesis/biological evaluation of hydroxamic acids and their prodrugs as inhibitors for Botulinum neurotoxin A light chain” (Bioorg Med Chem, 2014).

Series [1] concerns the target T1, Botulinum neurotoxin type A (Clostridium botulinum, UniProt P0DPI0). Also on record: species or system Hall A hyper.
The target of series [2] is T1, Botulinum neurotoxin type A. The series can be described thus: Inhibition of Clostridium botulinum BoNT/A light chain (1 to 425 amino acids) by FRET method. The essentials: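 Recombinant truncated light chain (residues 1–425) at 37 nM, incubated with SNAPtide, a 13mer SNAP-25 pseudosubstrate carrying a FITC fluorophore and a DABCYL quencher. Cleavage read as FRET fluorescence.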

The target is the same in series [3]. The series can be described thus: Inhibition of Clostridium botulinum BoNT/A light chain (1 to 425 amino acids) by LC-MS analysis.
Series [4] has as its target Botulinum neurotoxin type A (Clostridium botulinum) (UniProt P0DPI0). The settings on record: Hall A hyper.
Series [5] is described as follows: Cytotoxicity against human induced pluripotent stem cell-derived neurons at 1 mM. The conditions noted are these: induced pluripotent stem cell-derived neuron, 1000 µM.
Series [6] deals with Botulinum neurotoxin type A (Clostridium botulinum) (UniProt P0DPI0). The conditions noted are these: Hall A hyper. The source holds these as a separate data set.
Series [7] shares this target. The conditions noted are these: Hall A hyper. This is another data set of the same source.
A short description of series [8]: Cytotoxicity against human induced pluripotent stem cell-derived neurons at 150 uM. The settings on record: induced pluripotent stem cell-derived neuron.
Series [9] can be described thus: Cytotoxicity against human induced pluripotent stem cell-derived neurons at 200 uM. The conditions noted are these: induced pluripotent stem cell-derived neuron.

Structures are written as SMILES. Active and inactive are the calls of the source. The calls are words filed in the database; no cut-off is given here.

T1 sequence (P0DPI0 2-448 limits assumed): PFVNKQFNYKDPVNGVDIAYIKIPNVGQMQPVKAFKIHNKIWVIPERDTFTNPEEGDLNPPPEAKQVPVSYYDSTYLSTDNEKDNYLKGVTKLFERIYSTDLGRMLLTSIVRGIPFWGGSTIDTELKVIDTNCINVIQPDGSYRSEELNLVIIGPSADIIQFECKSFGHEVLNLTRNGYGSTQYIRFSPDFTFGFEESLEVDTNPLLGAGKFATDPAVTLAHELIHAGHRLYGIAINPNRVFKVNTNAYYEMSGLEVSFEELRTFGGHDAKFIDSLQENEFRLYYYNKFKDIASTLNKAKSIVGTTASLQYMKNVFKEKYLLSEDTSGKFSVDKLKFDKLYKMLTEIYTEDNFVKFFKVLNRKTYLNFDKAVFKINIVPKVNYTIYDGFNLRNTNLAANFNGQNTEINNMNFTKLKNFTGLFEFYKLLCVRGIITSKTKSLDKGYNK
Sequence of Botulinum neurotoxin type A (Clostridium botulinum) (P0DPI0 2-448 limits assumed): as above

With `O=C(CC(CC(=O)Nc1ccc(Br)cc1)c1ccc(Cl)cc1Cl)NOC(=O)NCc1ccccc1` (stereo not drawn), in [1], the EC50 came out at 198 µM.

Regarding `Cc1ccccc1NC(=O)CC(CC(=O)NOC(=O)NCc1ccccc1)c1ccc(Cl)cc1Cl` (stereo not drawn), a half-maximal response in series [1] (EC50) required 209 µM. In series [2], `O=C(CC(CCOCCc1ccc(F)cc1)c1ccc(Cl)cc1Cl)NO` (stereo not drawn) displayed an IC50 of 0.97 µM. Moreover, the affinity in [3], expressed as Ki, was 2.1 µM.

`O=C(CC(CC(=O)Nc1ccc(Br)cc1)c1ccc(Cl)cc1Cl)NO` (stereo not drawn) yielded an IC50 in series [2] of 6.4 µM.

On to `O=C(CC(CCO)c1ccc(Cl)cc1Cl)NOC(=O)NCc1ccccc1` (stereo not drawn), for which, in [4], the inhibition entry is “Active”.

In series [2], `O=C(CC(CC(=O)NCCc1ccc(F)cc1)c1ccc(Cl)cc1Cl)NO` (stereo not drawn) came in with a concentration for half-maximal inhibition (IC50) of 2.6 µM.

For `O=C(CC(CCOCc1ccccc1)c1ccc(Cl)cc1Cl)NOC(=O)NCc1ccccc1` (stereo not drawn), the Activity entry in series [5] is “Toxic”. Further, in [6], the inhibition result is “inactive”.

For `O=C(CC(CCOCC12CC3CC(CC(Br)(C3)C1)C2)c1ccc(Cl)cc1Cl)NOC(=O)NCc1ccccc1` (stereo not drawn), the concentration giving a half-maximal response (EC50) in series [1] is > 1000 µM.

Take `O=C(/C=C/c1ccc(Cl)cc1Cl)NOC(=O)NCc1ccccc1`: the inhibition entry in series [7] was “inactive”. Also, in series [8], the Activity entry is “Toxic”. For `C=CCOCCC(CC(=O)NO)c1ccc(Cl)cc1Cl` (stereo not drawn), in [2], the IC50 worked out at 5.4 µM. Turning to `O=C(CC(CCOCCc1ccc(F)cc1)c1ccc(Cl)cc1Cl)NOC(=O)NCc1ccccc1` (stereo not drawn), the Activity entry in series [5] is reported as “Toxic”. In series [6], the inhibition result was “inactive”. For the compound `Cc1ccccc1NC(=O)CC(CC(=O)NO)c1ccc(Cl)cc1Cl` (stereo not drawn), half-maximal inhibition in series [2] (IC50) was put at 2 µM. For the compound `O=C(CC(CC(=O)NCCC1CC1)c1ccc(Cl)cc1Cl)NO` (stereo not drawn), the midpoint of inhibition in series [2], the IC50, lay at 9.2 µM. Regarding `COc1cc(F)ccc1NC(=O)CC(CC(=O)NO)c1ccc(Cl)cc1Cl` (stereo not drawn), the IC50 in series [2] came to 1.1 µM. In [3], the affinity, expressed as Ki, was 1 µM.

In turn, `O=C(CC(CCOCC12CC3CC(CC(Br)(C3)C1)C2)c1ccc(Cl)cc1Cl)NO` (stereo not drawn) showed an IC50 in [2] of 13 µM. `O=C(CC(CCOCc1ccccc1)c1ccc(Cl)cc1Cl)NO` (stereo not drawn): it took 2.9 µM to reach half-maximal inhibition in [2] (IC50).

In the case of `COc1ccc(CCNC(=O)CC(CC(=O)NO)c2ccc(Cl)cc2Cl)cc1` (stereo not drawn), the IC50 in series [2] came to 6.7 µM. For `O=C(CC(CCO)c1ccc(Cl)cc1Cl)NO` (stereo not drawn), the Activity entry in series [9] was “Non-toxic”.

For orientation: EC50 means the concentration giving half of the maximal effect. Low values mean an effect from little substance, high ones a need for much substance. Usually IC50 stands for the concentration at which inhibition is half-maximal. Read a low IC50 as greater potency. One may read the Ki as a dissociation constant, usually derived from enzyme kinetics or from competition with a known ligand. Read a high Ki as weaker binding.
